The source made the active and inactive calls. No cut-off for these calls is given here.
Assays:
[1] = test system: SK-BR-3; experiment: Cell cycle arrest in human SKBR3 cells assessed as accumulation at subG1 phase at 0.5 uM after 48 hrs by flow cytometric analysis (reference value: 7 +/- 1%); format: functional
[2] = test system: SK-BR-3; experiment: Cell cycle arrest in human SKBR3 cells assessed as accumulation at G2/M phase at 0.5 uM after 48 hrs by flow cytometric analysis (reference value: 21 +/- 1%); format: functional
[3] = test system: SK-BR-3; experiment: Cell cycle arrest in human SKBR3 cells assessed as accumulation at S phase at 0.5 uM after 48 hrs by flow cytometric analysis (reference value: 19 +/- 6%); format: functional
[4] = organism: Oryctolagus cuniculus; experiment: Inhibition of HSP90 in rabbit reticulocyte lysate assessed as inhibition of heat-denatured luciferase refolding after 30 mins by luminescence plate reader analysis
How it was run: (§1)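 Rabbit reticulocyte lysate with ATP regeneration (10 mM phosphocreatine, 1 mM ATP, 17.5 IU creatine kinase) preincubated with compound 20 min on ice; firefly luciferase (100 nM) heat-denatured 40 °C 8 min, diluted 10-fold into lysate; 28 °C, triplicate aliquots luminescence-read at 0, 15, 30, 60 min; mean RLU or % of DMSO.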

[5] = organism: Oryctolagus cuniculus; experiment: Inhibition of HSP90 in rabbit reticulocyte lysate assessed as inhibition of heat-denatured luciferase refolding at 0.5 uM by luminescence plate reader analysis; conditions: TDE = time-dependent effect; how it was run: as §1
[6] = test system: SK-BR-3; experiment: Cell cycle arrest in human SKBR3 cells assessed as accumulation at G0/G1 phase at 0.5 uM after 48 hrs by flow cytometric analysis (reference value: 54 +/- 2%); format: functional
[7] = test system: SK-BR-3; experiment: Cell cycle arrest in human SKBR3 cells assessed as accumulation at subG1 phase after 48 hrs by flow cytometric analysis; format: functional, cell-based
[8] = test system: SK-BR-3; experiment: Cell cycle arrest in human SKBR3 cells assessed as accumulation at subG1 phase at 12.5 to 25 uM by flow cytometric analysis; format: functional, cell-based; conditions: TDE = time-dependent effect
[9] = test system: SK-BR-3; experiment: Cell cycle arrest in human SKBR3 cells assessed as accumulation at subG1 phase at 12.5 uM after 48 hrs by flow cytometric analysis (reference value: 7 +/- 1%); format: functional
[10] = test system: SK-BR-3; experiment: Cell cycle arrest in human SKBR3 cells assessed as accumulation at subG1 phase at 25 uM after 48 hrs by flow cytometric analysis (reference value: 7 +/- 1%); format: functional
[11] = test system: SK-BR-3; experiment: Cell cycle arrest in human SKBR3 cells assessed as accumulation at G2/M phase at 12.5 uM after 48 hrs by flow cytometric analysis (reference value: 21 +/- 1%); format: functional
[12] = test system: SK-BR-3; experiment: Cell cycle arrest in human SKBR3 cells assessed as accumulation at G2/M phase at 25 uM after 48 hrs by flow cytometric analysis (reference value: 21 +/- 1%); format: functional
[13] = test system: SK-BR-3; experiment: Cell cycle arrest in human SKBR3 cells assessed as accumulation at S phase at 12.5 uM after 48 hrs by flow cytometric analysis (reference value: 19 +/- 6%); format: functional
[14] = test system: SK-BR-3; experiment: Cell cycle arrest in human SKBR3 cells assessed as accumulation at S phase at 25 uM after 48 hrs by flow cytometric analysis (reference value: 19 +/- 6%); format: functional
[15] = test system: SK-BR-3; experiment: Cell cycle arrest in human SKBR3 cells assessed as accumulation at G0/G1 phase at 12.5 uM after 48 hrs by flow cytometric analysis (reference value: 54 +/- 2%); format: functional
[16] = test system: SK-BR-3; experiment: Cell cycle arrest in human SKBR3 cells assessed as accumulation at G0/G1 phase at 25 uM after 48 hrs by flow cytometric analysis (reference value: 54 +/- 2%); format: functional
[17] = organism: Oryctolagus cuniculus; experiment: Inhibition of HSP90 in rabbit reticulocyte lysate assessed as inhibition of heat-denatured luciferase refolding at 100 uM by luminescence plate reader analysis; conditions: TDE = time-dependent effect; how it was run: as §1
[18] = organism: Mus musculus; experiment: Inhibition of HSP90 in mouse 3T3-Y9-B12 cells assessed as activation of HSF1 at 0.78 to 25 uM after overnight incubation by GFP reporter gene assay relative to control; format: cell-based
How it was run: (§2)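 3T3-Y9-B12 mouse fibroblasts carrying a GFP gene under a minimal heat-shock element; near-confluent monolayers given serial dilutions in triplicate wells overnight, DMSO ≤0.25% vehicle, GA 0.5 µM positive control; after PBS wash, fluorescence at 485/525 nm, normalized to DMSO.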

[19] = test system: MCF7; experiment: Cytotoxicity against ER-positive human MCF7 cells expressing low level of HER2 after 3 days by MTT assay; format: functional, cell-based; conditions: MCF7, 72 h
How it was run: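 MCF-7 seeded 2,000 cells/well, serial dilutions added after 24 h, 72 h exposure; MTT at 500 µg/mL final, 3 h at 37 °C, formazan dissolved in DMSO, absorbance 570 nm minus 650 nm background. Triplicates, at least two experiments; IC50 = concentration cutting viable signal by 50% of DMSO control.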

[20] = target: T1, Heat shock protein HSP90 (Homo sapiens, UniProt P07900+P08238); experiment: Inhibition of HSP90 in human SKBR3 cells assessed as aggregation of intracellular HER2 at 25 uM after 18 hrs by DAPI staining-based immunofluorescence microscopic analysis; format: cell-based; conditions: SK-BR-3
How it was run: (§3)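 SKBR3 in chamber slides adhered overnight, treated 18 h, fixed 4% paraformaldehyde, permeabilized 1% Triton X-100, goat-serum block; anti-HER2 (20 µg/mL) then Alexa Fluor 488 secondary (2 µg/mL) on ice, DAPI nuclear counterstain; imaged at 160× with identical exposures. GA 0.5 µM positive control.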

[21] = target: T1, Heat shock protein HSP90; experiment: Inhibition of HSP90 in human MCF7 cells assessed as depletion of total HER2 protein level at 12.5 to 25 uM after 18 hrs by Western blot analysis; format: cell-based
How it was run: (§4)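 MCF-7 cells at 70% confluence treated 18 h; floating plus trypsinized cells pooled, lysed in NP-40 buffer (pH 7.4) with protease/phosphatase inhibitors; 20 µg protein on 7.5% SDS-PAGE, nitrocellulose, milk block; probed for HER2 (2.0 µg/mL monoclonal) or HSP72, alkaline-phosphatase secondary, NBT/BCIP development; Ponceau S loading check.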

[22] = target: T1, Heat shock protein HSP90; experiment: Inhibition of HSP90 in human MCF7 cells assessed as depletion of total HER2 protein level at 50 uM after 18 hrs by Western blot analysis relative to control; format: cell-based; how it was run: as §4
[23] = test system: SK-BR-3; experiment: Cytotoxicity against human SKBR3 cells assessed as growth inhibition at 100 uM after 18 hrs by capillary-based flow cytometric analysis; format: functional, cell-based
How it was run: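 Short-term viability: SKBR3 cells exposed overnight under the same conditions as the surface-HER2 screen, then stained with a DNA-staining viability reagent; viable cell number counted by capillary flow cytometry.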

[24] = target: T1, Heat shock protein HSP90; experiment: Inhibition of HSP90 in human SKBR3 cells assessed as depletion of cell surface HER2 protein level at 100 uM after 18 hrs by immunofluorescence-based flow cytometric analysis relative to control; conditions: SK-BR-3
How it was run: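 SKBR3 cells treated 18 h at 100 µM (controls: DMSO, GA 0.5 µM, NB 500 µM), trypsinized, blocked in goat serum/PBA (pH 7.6) on ice, anti-HER2 20 µg/mL 30 min then Alexa 488 secondary 2 µg/mL 20 min on ice; mean fluorescence intensity by flow cytometry, isotype antibody control.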

[25] = test system: SK-BR-3; experiment: Cytotoxicity against ER-negative human SKBR3 cells expressing high level of HER2 after 3 days by MTT assay; format: functional, cell-based; conditions: SK-BR-3, 72 h
How it was run: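 SKBR3 cells in RPMI 1640 with 10% FBS exposed to serial dilutions for 3 days; MTT dye-reduction read-out of relative viable cell number. IC50 taken as concentration giving 50% reduction versus DMSO-treated cells.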

[26] = target: T1, Heat shock protein HSP90; experiment: Inhibition of HSP90 in human MCF7 cells assessed as depletion of cell surface HER2 protein level after 18 hrs by flow cytometry
[27] = test system: MCF7; experiment: Induction of HSP70 in human MCF7 cells by Western blot analysis; format: cell-based; how it was run: as §4
[28] = test system: SK-BR-3; experiment: Cell cycle arrest in human SKBR3 cells assessed as accumulation at subG1 phase at 1000 uM after 48 hrs by flow cytometric analysis (reference value: 7 +/- 1%); format: functional
[29] = test system: SK-BR-3; experiment: Cell cycle arrest in human SKBR3 cells assessed as accumulation at G2/M phase at 1000 uM after 48 hrs by flow cytometric analysis (reference value: 21 +/- 1%); format: functional
[30] = organism: Oryctolagus cuniculus; experiment: Inhibition of HSP90 in rabbit reticulocyte lysate assessed as inhibition of heat-denatured luciferase refolding at 500 uM by luminescence plate reader analysis; conditions: TDE = time-dependent effect; how it was run: as §1
[31] = organism: Mus musculus; experiment: Inhibition of HSP90 in mouse 3T3-Y9-B12 cells assessed as activation of HSF1 at 1000 uM after overnight incubation by GFP reporter gene assay relative to control; format: cell-based; how it was run: as §2
[32] = target: T1, Heat shock protein HSP90; experiment: Inhibition of HSP90 in human SKBR3 cells assessed as aggregation of intracellular HER2 at 1000 uM after 18 hrs by DAPI staining-based immunofluorescence microscopic analysis; format: cell-based; conditions: SK-BR-3; how it was run: as §3
[33] = test system: SK-BR-3; experiment: Cell cycle arrest in human SKBR3 cells assessed as accumulation at S phase at 1000 uM after 48 hrs by flow cytometric analysis (reference value: 19 +/- 6%); format: functional
[34] = test system: SK-BR-3; experiment: Cell cycle arrest in human SKBR3 cells assessed as accumulation at G0/G1 phase at 1000 uM after 48 hrs by flow cytometric analysis (reference value: 54 +/- 2%); format: functional

Compound: COC1=C2C[C@@H](C)C[C@H](OC)[C@H](O)[C@@H](C)/C=C(\C)[C@H](OC(N)=O)[C@@H](OC)/C=C\C=C(/C)C(=O)NC(=CC1=O)C2=O [GELDANAMYCIN]
- Activity [1]: 16%
- Activity [2]: 18%
- Activity [3]: 10%
- inhibition [4]: Dose-dependent effect
- inhibition [5]: tde
- Activity [6]: 65%

Compound: CO[C@@H]1[C@@H](OC(N)=O)[C@@H](O)[C@H](Oc2ccc3cc(NC(=O)c4ccc(O)c(CC=C(C)C)c4)c(=O)oc3c2C)OC1(C)C
- Activity [7]: Dose-dependent effect
- Activity [8]: tde
- Activity [9]: 22%
- Activity [10]: 48%
- Activity [11]: 9%
- Activity [12]: 15%
- Activity [13]: 10%
- Activity [14]: 17%
- Activity [15]: 62%
- Activity [16]: 43%
- inhibition [4]: Dose-dependent effect
- inhibition [17]: tde
- fold change (FC) [18]: < 2
- IC50 [19]: 15 µM
- inhibition [20]: Active
- inhibition [21]: Active
- inhibition [22]: 50%
- growth inhibition (GI) [23]: Active
- inhibition [24]: 40%
- IC50 [25]: 17 µM
- EC50 [26]: 24 µM

Compound: COc1ccc(C(=O)Nc2c(OC)c3ccc(O[C@@H]4OC(C)(C)[C@H](OC)[C@@H](OC(N)=O)[C@H]4O)c(C)c3oc2=O)cc1CC=C(C)C
- IC50 [19]: 18 µM
- inhibition [22]: 50%
- growth inhibition (GI) [23]: Active
- inhibition [24]: 40%
- IC50 [25]: 19 µM
- EC50 [26]: 38 µM

Compound: CO[C@@H]1[C@@H](OC(=O)c2ccc(C)[nH]2)[C@@H](O)[C@H](Oc2ccc3c(O)c(NC(=O)c4cc5ccccc5[nH]4)c(=O)oc3c2C)OC1(C)C
- growth inhibition (GI) [23]: Active
- inhibition [24]: 40%
- EC50 [26]: > 50 µM

Compound: CO[C@@H]1[C@@H](OC(N)=O)[C@@H](O)[C@H](Oc2ccc3cc(NC(=O)c4cc5ccccc5[nH]4)c(=O)oc3c2C)OC1(C)C
- Activity [7]: Dose-dependent effect
- Activity [8]: tde
- Activity [9]: 8%
- Activity [10]: 29%
- Activity [11]: 18%
- Activity [12]: 10%
- Activity [13]: 17%
- Activity [14]: 10%
- Activity [15]: 58%
- Activity [16]: 56%
- inhibition [4]: Dose-dependent effect
- inhibition [17]: tde
- fold change (FC) [18]: < 2
- IC50 [19]: 6 µM
- inhibition [20]: Active
- Activity [27]: Active
- inhibition [21]: Active
- inhibition [22]: 50%
- growth inhibition (GI) [23]: Active
- inhibition [24]: 40%
- IC50 [25]: 10 µM
- EC50 [26]: 20 µM

Compound: COc1ccc(C(=O)Nc2c(OC)c3ccc(O[C@@H]4OC(C)(C)[C@H](OC)[C@@H](O)[C@H]4O)c(C)c3oc2=O)cc1CC=C(C)C
- IC50 [19]: 19 µM
- inhibition [22]: 50%
- growth inhibition (GI) [23]: Active
- inhibition [24]: 40%
- IC50 [25]: 25 µM
- EC50 [26]: 41 µM

Compound: CO[C@@H]1[C@@H](OC(N)=O)[C@@H](O)[C@H](Oc2ccc3c(O)c(NC(=O)c4ccc(O)c(CC=C(C)C)c4)c(=O)oc3c2C)OC1(C)C [NOVOBIOCIN]
- Activity [28]: 38%
- Activity [29]: 10%
- inhibition [4]: Dose-dependent effect
- inhibition [30]: tde
- fold change (FC) [31]: 1.5
- IC50 [19]: 357 µM
- inhibition [32]: Active
- inhibition [24]: inactive
- Activity [33]: 15%
- Activity [34]: 57%
- IC50 [25]: 350 µM

— ChEMBL document CHEMBL2417395, “Synthesis and biological evaluation of novobiocin analogues as potential heat shock protein 90 inhibitors” (Bioorg Med Chem, 2013)
